Each structure is given as a SMILES string. Active and inactive are the calls of the source.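 The calls were made as follows, unless noted: active = GFP response above 150% of the DMSO level; inconclusive = fewer than 70 events counted for a yeast strain; inactive = the rest.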

Test [1] in a line: hit retest on RPL19A-GFP reporter strain – cell-based, S. cerevisiae, flow cytometry, cherry picks, mother/daughter gates, confirmation (AID 2270;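 active = GFP response below 50% of the DMSO control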). As to conditions: 3 h, at 10 µM, stronger effect = lower value, 100 = same GFP as DMSO wells. A general note: In flow cytometry, cells or beads pass a laser one at a time.
Test [2] in a line: yeast TOR pathway reporter LAP4-GFP change – cell-based, cherry picks, flow cytometry, mother/daughter gates, confirmation (AID 2271;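 active = GFP response above 150% of the DMSO control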;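 also: ratio of sample to DMSO plate mean so 100% equals DMSO level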). To be noted: S. cerevisiae LAP4-GFP strain, 3 h, at 10 µM, stronger effect = higher value, 100 means same as DMSO control. The procedure, abridged:
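Measured by: GFP by flow cytometry. Test system: GFP-fusion yeast strain. Input: yeast cells seeded at OD600 of 0.2. Timing: 30 °C, 3 h compound incubation, rotating. Buffer or medium: synthetic complete medium for yeast. Benchmarks: DMSO-only negative wells, rapamycin 400 ng/mL positive wells. Compound: 10 µM single dose.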

A short description of test [3]: TOR pathway reporter MEP2-GFP, retest of hits – S. cerevisiae, flow cytometry GFP, cherry picks, confirmation (AID 2272;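 active = GFP response above 150% of the DMSO control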;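 also: ratio of well signal to plate DMSO mean so 100% equals DMSO level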). To be noted: S. cerevisiae MEP2-GFP strain, 3 h, at 10 µM, stronger effect = higher value.
A short description of test [4]: yeast AGP1-GFP fluorescence change, single-dose – cell-based, flow cytometry, S. cerevisiae, cherry picks, confirmation (AID 2273).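 Also: median GFP channel fluorescence over the whole cell population gate.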 To be noted: S. cerevisiae AGP1-GFP strain, 3 h, at 10 µM.
The nature of test [5]: TOR pathway CIT2 reporter hit retest – S. cerevisiae, GFP fusion, cherry picks, mother/daughter gates, confirmation (AID 2274). As to conditions: S. cerevisiae CIT2-GFP strain, flow cytometry, 3 h, at 10 µM, stronger effect = higher value.
Where [6] appears, read: measured here: daughter cell gate.
Setting [7] is: measured here: mother cell gate.
Where [8] appears, read: measured here: daughter cell gate response.
The mark [9] stands for this setting: measured here: mother cell gate response.

Turning to `O=C1C2C3C=CC(CO)(O3)C2C(=O)N1c1ccccc1-c1ccccc1` (stereo not drawn), the GFP response vs DMSO in test [1] was 113% (inactive); in test [1] (setting [6]) it was 117%; in test [1] (setting [7]), 110%; in test [3], 126% (inactive). Also, the GFP response relative to DMSO is 135% (inactive) in test [2], 128% in test [2] (setting [8]) and 132% in test [2] (setting [9]). Also, the GFP response, % of DMSO was 109% (inactive) in test [4], 124% (inactive) in test [5], 132% in test [5] (setting [6]) and 113% in test [5] (setting [7]).

`COc1ccc(N=Cc2nc(-c3ccccc3)oc2OC(=O)c2ccccc2)cc1`: the GFP response vs DMSO is 101% (inactive) in test [1], 101% in test [1] (setting [6]), 101% in test [1] (setting [7]) and 94.4% (inactive) in test [3]. Besides, the GFP response relative to DMSO in test [2] is 108% (inactive); in test [2] (setting [8]), 104%; in test [2] (setting [9]), 111%. The GFP response, % of DMSO is 98.1% (inactive) in test [4], 93.4% (inactive) in test [5], 92.1% in test [5] (setting [6]) and 91.8% in test [5] (setting [7]).

Turning to `O=C(NNC(=S)NC(=O)c1cn(-c2ccccc2)nc1-c1ccccc1)c1ccncc1`, the GFP response vs DMSO is 98% (inactive) in test [1], 101% in test [1] (setting [6]), 94.8% in test [1] (setting [7]) and 101% (inactive) in test [3]. Moreover, the GFP response relative to DMSO in test [2] is 143% (inactive); in test [2] (setting [8]) it was 125%; in test [2] (setting [9]) it was 146%. Besides, the GFP response, % of DMSO in test [4] was 99.5% (inactive); in test [5], 98.6% (inactive); in test [5] (setting [6]), 103%; in test [5] (setting [7]), 96%.

In the case of `COc1ccc(C2CC(c3c(-c4ccccc4)c4cc(Cl)ccc4[nH]c3=O)=NN2S(C)(=O)=O)cc1` (stereo not drawn), the GFP response vs DMSO is 100% (inactive) in test [1], 99.1% in test [1] (setting [6]), 102% in test [1] (setting [7]) and 100% (inactive) in test [3]. Further, the values for the GFP response relative to DMSO in test [2], in test [2] (setting [8]) and in test [2] (setting [9]) were 99.2% (inactive), 97.6% and 97.2%, respectively. For the same compound, the GFP response, % of DMSO was 99.9% (inactive) in test [4], 99.7% (inactive) in test [5], 101% in test [5] (setting [6]) and 99.7% in test [5] (setting [7]).

In the case of `COc1ccc2cc(-c3cc(C(=O)O)c4ccccc4n3)ccc2c1`, the GFP response vs DMSO is 98.6% (inactive) in test [1], 95.9% in test [1] (setting [6]), 98.2% in test [1] (setting [7]) and 107% (inactive) in test [3]. In addition, the GFP response relative to DMSO is 99.8% (inactive) in test [2], 100% in test [2] (setting [8]) and 101% in test [2] (setting [9]). Also, the GFP response, % of DMSO in test [4] was 96.5% (inactive); in test [5], 145% (inactive); in test [5] (setting [6]), 128%; in test [5] (setting [7]) it was 152%.

In the case of `Oc1c(Br)cc(Br)cc1C=NCc1ccccc1`, the GFP response vs DMSO in test [1] is 101% (inactive); in test [1] (setting [6]) it was 91.3%; in test [1] (setting [7]) it was 101%; in test [3], 112% (inactive). For the same compound, the GFP response relative to DMSO in test [2] is 135% (inactive); in test [2] (setting [8]), 105%; in test [2] (setting [9]), 137%. For the same compound, the GFP response, % of DMSO was 99.7% (inactive) in test [4], 104% (inactive) in test [5], 108% in test [5] (setting [6]) and 92.1% in test [5] (setting [7]).

Take `Cc1cc(=O)[nH]c(-n2nc(C)cc2C)n1`: the GFP response vs DMSO is 98% (inactive) in test [1], 99.1% in test [1] (setting [6]), 97.8% in test [1] (setting [7]) and 105% (inactive) in test [3]. Moreover, the GFP response relative to DMSO is 101% (inactive) in test [2], 101% in test [2] (setting [8]) and 100% in test [2] (setting [9]). Further, the GFP response, % of DMSO in test [4] was 99.8% (inactive); in test [5] it was 94.4% (inactive); in test [5] (setting [6]), 97.4%; in test [5] (setting [7]), 91.9%.

Take `Cc1cccc(NC(=S)NCC23C=CC(O2)C2C(=O)N(c4ccc(Cl)cc4)C(=O)C23)c1` (stereo not drawn): the GFP response vs DMSO was 100% (inactive) in test [1], 103% in test [1] (setting [6]), 99.8% in test [1] (setting [7]) and 102% (inactive) in test [3]. The GFP response relative to DMSO is 103% (inactive) in test [2], 102% in test [2] (setting [8]) and 104% in test [2] (setting [9]). Also, the GFP response, % of DMSO in test [4] was 100% (inactive); in test [5] it was 104% (inactive); in test [5] (setting [6]), 104%; in test [5] (setting [7]) it was 103%.

On to `Cn1ncc(S(=O)(=O)Cc2ccccc2)c(Cl)c1=O`, for which the GFP response vs DMSO in test [1] was 94.2% (inactive); in test [1] (setting [6]), 90.6%; in test [1] (setting [7]) it was 87.7%; in test [3] it was 100% (inactive). Moreover, the GFP response relative to DMSO in test [2] is 316% (active); in test [2] (setting [8]) it was 160%; in test [2] (setting [9]), 319%. In addition, the GFP response, % of DMSO is 79.1% (inactive) in test [4], 92.6% (inactive) in test [5], 101% in test [5] (setting [6]) and 84.3% in test [5] (setting [7]).

In the case of `COCc1cc(=O)[nH]c(SCCS(=O)(=O)c2ccc(Cl)cc2Cl)n1`, the GFP response vs DMSO in test [1] was 110% (inactive); in test [1] (setting [6]) it was 115%; in test [1] (setting [7]) it was 107%; in test [3], 100% (inactive). Moreover, the GFP response relative to DMSO is 102% (inactive) in test [2], 100% in test [2] (setting [8]) and 105% in test [2] (setting [9]). Further, the GFP response, % of DMSO is 103% (inactive) in test [4], 119% (inactive) in test [5], 119% in test [5] (setting [6]) and 116% in test [5] (setting [7]).

As to `c1cc2c(cc1C1CCCCC1)c1c3n2CCCNC3CCC1` (stereo not drawn), the GFP response vs DMSO is 101% (inactive) in test [1], 99% in test [1] (setting [6]), 100% in test [1] (setting [7]) and 111% (inactive) in test [3]. For the same compound, the GFP response relative to DMSO in test [2] is 101% (inactive); in test [2] (setting [8]), 102%; in test [2] (setting [9]), 102%. In addition, the GFP response, % of DMSO is 105% (inactive) in test [4], 100% (inactive) in test [5], 96.5% in test [5] (setting [6]) and 98.7% in test [5] (setting [7]).

In the case of `COc1cccc(N=Nc2ccc3cccnc3c2O)c1`, the GFP response vs DMSO is 99.8% (inactive) in test [1], 97.6% in test [1] (setting [6]), 101% in test [1] (setting [7]) and 120% (inactive) in test [3]. Moreover, the GFP response relative to DMSO in test [2] is 147% (inactive); in test [2] (setting [8]), 140%; in test [2] (setting [9]), 146%. Besides, the GFP response, % of DMSO in test [4] was 93.2% (inactive); in test [5], 98.8% (inactive); in test [5] (setting [6]), 103%; in test [5] (setting [7]) it was 96.8%.

Consider `COc1ccc(CN2CN(C(C)C)CSC2=S)cc1`, for which the GFP response vs DMSO was 98.8% (inactive) in test [1], 96.7% in test [1] (setting [6]), 92.1% in test [1] (setting [7]) and 146% (inactive) in test [3]. For the same compound, the GFP response relative to DMSO in test [2] was 112% (inactive); in test [2] (setting [8]) it was 106%; in test [2] (setting [9]) it was 107%. The GFP response, % of DMSO in test [4] is 107% (inactive); in test [5] it was 80.8% (inactive); in test [5] (setting [6]), 80.1%; in test [5] (setting [7]), 75.1%.

(Values after PubChem BioAssay.)
